# Biological target: T1, Cytochrome P450 2B1 (Rattus norvegicus, UniProt P00176)
# T1 sequence (P00176 whole entry): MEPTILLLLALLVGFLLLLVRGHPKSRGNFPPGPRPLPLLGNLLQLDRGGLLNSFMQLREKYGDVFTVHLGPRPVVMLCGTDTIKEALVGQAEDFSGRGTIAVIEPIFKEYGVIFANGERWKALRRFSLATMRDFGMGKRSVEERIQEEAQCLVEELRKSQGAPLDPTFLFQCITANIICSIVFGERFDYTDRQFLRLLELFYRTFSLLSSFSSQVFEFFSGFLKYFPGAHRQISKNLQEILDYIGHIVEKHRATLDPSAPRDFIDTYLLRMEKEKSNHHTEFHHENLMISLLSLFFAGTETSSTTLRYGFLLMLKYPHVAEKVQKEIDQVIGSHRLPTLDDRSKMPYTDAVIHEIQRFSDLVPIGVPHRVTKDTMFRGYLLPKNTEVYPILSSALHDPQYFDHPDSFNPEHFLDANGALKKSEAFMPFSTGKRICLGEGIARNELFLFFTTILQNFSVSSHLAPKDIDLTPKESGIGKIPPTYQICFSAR
# Test: Inhibitory potency to aminopyrine N-demethylase activity (P450) in hepatic microsomes from phenobarbitone-induced rats.
# In short: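 Microsomes (105000g pellet) from livers of male Wistar rats (100–150 g) given phenobarbitone ip on consecutive days. A 3.0 mL mix in 0.1 M K phosphate, pH 7.4, held aminopyrine 1.61 μmol, NADPH-generating system, semicarbazide and 5.6 mg protein, run 15 min. Formaldehyde was read by Nash/Hantzsch. Inhibitor went in DMSO or 0.07 M HCl, with solvent in controls. I50 came from seven concentrations.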
row,IC50,SMILES
1,457 µM,NCc1nc2ccccc2[nH]1
2,269 µM,CCc1nc2ccc(C)cc2[nH]1
3,158 µM,CC(C)Cc1nc2ccccc2[nH]1
4,151 µM,Cc1nc2cc(Cl)ccc2[nH]1
5,158 µM,CCCCCc1nc2cc(NC(C)=O)ccc2[nH]1
6,219 µM,Cc1nc2ccc([N+](=O)[O-])cc2[nH]1
7,575 µM,Cc1ccc2[nH]cnc2c1 [5-methyl-1H-benzimidazole]
8,120 µM,CCCCc1nc2ccccc2[nH]1
9,417 µM,CCCCC(=O)Nc1ccc2nc(C)[nH]c2c1
10,537 µM,CC(C)c1nc2ccccc2[nH]1
11,1260 µM,CC(=O)Nc1ccc2nc(C)[nH]c2c1
12,110 µM,CCCc1nc2cc(C)c(C)cc2[nH]1
13,479 µM,Cc1ccc2nc(C)[nH]c2c1

# More lines, now with the values behind:
row,SMILES,IC50
1,Clc1ccc2[nH]cnc2c1,158 µM
2,ClCc1nc2ccccc2[nH]1,141 µM
3,CC(=O)Nc1cc(Cl)cc2[nH]c(C)nc12,309 µM
4,O=[N+]([O-])c1cccc2[nH]cnc12,468 µM
5,c1ccc2[nH]c(C3CC3)nc2c1,251 µM
6,O=[N+]([O-])c1ccc2[nH]cnc2c1 [5-Nitro-1H-benzoimidazole],309 µM
7,FC(F)(F)c1nc2ccccc2[nH]1,257 µM
8,CC(C)(C)c1nc2ccccc2[nH]1,302 µM
9,Cc1nc2c(C)c(C)ccc2[nH]1,251 µM
10,Cc1cccc2[nH]cnc12,525 µM
11,Fc1ccc2[nH]cnc2c1,437 µM
12,Cc1nc2cc(NC(=O)c3ccccc3)ccc2[nH]1,302 µM
13,O=[N+]([O-])c1cc(Cl)cc2[nH]cnc12,129 µM
14,c1cncc(-c2nc3ccccc3[nH]2)c1,200 µM
15,OC(c1ccccc1)c1nc2ccccc2[nH]1 (stereo not drawn),158 µM
